Bioassay records: PubChem BioAssay, several laboratories
Only a selection was taken, and hits are over-represented in it overall.
H69AR growth 86K: proliferation blockers of H69AR lung cancer cells, primary screen, cell-based, human, 86K library; H69AR lung tumor viability, ATP luminescence, 72 h; active compounds read low; viability, % at 10 µM; 85,000 compounds, 6% hits;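 active = viability at or below 40%; inactive = viability above 40%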;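 also: multidrug resistant small cell line overexpressing MRP-1 efflux transporter; 100% = mean luminescence of untreated control wells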
bCat KO growth: primary screen for growth suppressors in beta-catenin knockout HCT116 cells (colon tumor, human); HCT116 beta-catenin knockout viability, CellTiter-Glo, 60 h; active compounds read low; viability, % at 10 µM; 140,000 compounds, 1.5% hits;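 active = viability at or under a set limit, the compound median less 4 SD, cut at about 6% in these data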;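 also: 0% = Hyamine 1622 control at 20 µM and 100% = untreated cell control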
HUVEC prolif 384: inhibitors of HUVEC proliferation, primary screen, cell-based, 384-well; CellTiter-Glo luminescence, 72 h; active compounds read low; viability, % at 10 µM (by protocol); 86,000 compounds, 1.1% hits; AID 648, 2007;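 active = viability at or below 30%; inactive = viability above 30%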;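 also: 100% = median luminescence of DMSO-only cell control wells on each plate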
PTEN del growth: growth suppression of PTEN-null HCT116, primary screen, cell-based, CellTiter-Glo; viability, % at 10 µM; 140,000 compounds, 1.2% hits; HCT116 PTEN-null viability, 60 h; active compounds read low;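 active = viability at or below a set limit, 4 SD under the median of all tested compounds, cut at about 3.7% in these data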;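 also: PTEN knockout HCT116 line with beta catenin targeted HCT116 as companion control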
Fibroblast inh: antiproliferative effect on LL 47 fibroblasts – human, LL 47 cells, CellTiter-Glo luminescence, primary screen; LL 47 human lung fibroblast viability, ATP luminescence; active compounds read low; viability, % at 10 µM; 85,000 compounds, 1.1% hits; AID 719, 2007;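 active = viability at or below 50% in the single dose screen; inactive = viability above 50%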;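 also: compound exposure lasted 72 h before the ATP readout; 100% = median luminescence of untreated cell-only wells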
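Test system: LL 47 human lung fibroblasts / Incubation: 72 h compound exposure at 37 °C after overnight plating / Technique: luminescent ATP detection, CellTiter-Glo / Compound dosing: 0.1% DMSO in all compound wells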
Pyk2 oligo antag: antagonists of Pyk2 self-association, primary screen, Q293 cells, FERM NanoBiT luminescence, HTS; z-score (the deposit names both 25 µM and 10 µM); AID 1347419, 2020; 99,000 compounds, 0.83% hits; active compounds read low; Protein-tyrosine kinase 2-beta (Homo sapiens), Q14289;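 active = Z-score of -3 or lower, scaled per plate to the spread of control and sample wells; inactive = z-score above -3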;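 also: negative z-score means lost luminescence so less FERM oligomerization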
Target sequence (Q14289 whole entry, looked up): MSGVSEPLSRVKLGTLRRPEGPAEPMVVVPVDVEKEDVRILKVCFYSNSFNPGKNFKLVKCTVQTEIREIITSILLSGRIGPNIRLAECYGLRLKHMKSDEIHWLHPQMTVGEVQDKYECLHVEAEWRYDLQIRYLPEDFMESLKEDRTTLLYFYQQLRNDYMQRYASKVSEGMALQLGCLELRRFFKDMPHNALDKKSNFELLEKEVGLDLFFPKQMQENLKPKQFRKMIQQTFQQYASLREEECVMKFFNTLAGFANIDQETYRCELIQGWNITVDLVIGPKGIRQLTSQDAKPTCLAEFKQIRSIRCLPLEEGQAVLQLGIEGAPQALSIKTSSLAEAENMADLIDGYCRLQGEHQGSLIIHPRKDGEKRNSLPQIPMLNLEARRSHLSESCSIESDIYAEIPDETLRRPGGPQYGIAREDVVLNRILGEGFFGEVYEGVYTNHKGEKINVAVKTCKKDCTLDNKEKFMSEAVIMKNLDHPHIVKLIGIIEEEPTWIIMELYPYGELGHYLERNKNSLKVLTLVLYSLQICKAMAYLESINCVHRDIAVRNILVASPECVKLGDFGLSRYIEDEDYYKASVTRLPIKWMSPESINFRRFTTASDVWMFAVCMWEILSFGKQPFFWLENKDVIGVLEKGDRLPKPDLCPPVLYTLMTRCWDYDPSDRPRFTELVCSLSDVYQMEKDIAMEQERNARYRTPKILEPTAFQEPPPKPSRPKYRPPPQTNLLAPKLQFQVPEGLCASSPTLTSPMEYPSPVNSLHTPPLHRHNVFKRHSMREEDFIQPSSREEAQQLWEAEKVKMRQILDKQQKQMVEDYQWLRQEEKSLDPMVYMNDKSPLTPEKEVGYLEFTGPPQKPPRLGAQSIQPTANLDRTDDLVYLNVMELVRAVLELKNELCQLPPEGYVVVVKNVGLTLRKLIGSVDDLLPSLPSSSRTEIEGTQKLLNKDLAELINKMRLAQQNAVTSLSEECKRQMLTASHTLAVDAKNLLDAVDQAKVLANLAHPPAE
Numbers without * were called inactive; / = no result shown.

SMILES	H69AR growth 86K	bCat KO growth	HUVEC prolif 384	PTEN del growth	Fibroblast inh	Pyk2 oligo antag
COC(=O)CSC1=NS(=O)(=O)c2ccccc21	37*	103	80	99	69	0.75
CCOC(=O)c1nnn(-c2nonc2N)c1CSc1ccccc1	90	92	111	101	98	0.39
CCN(CC)CCCNC(CC(=O)Nc1cccc([N+](=O)[O-])c1)C(=O)O (stereo not drawn)	/	92	/	90	/	2.3
Cc1oc2cc(OCc3cnn(-c4ccccc4)c3)ccc2c(=O)c1Oc1ccccc1F	/	82	/	96	/	/
N#C/C(C(=O)NCc1ccccc1)=C1/SC(Cc2ccc(Cl)cc2)C(=O)N1c1ccccc1 (stereo not drawn)	/	85	/	94	/	/
c1ccc2sc(-c3ccc4c(c3)OCO4)nc2c1	68	46	70	59	61	0.41
COC(=O)NC(=S)Nc1ccc(Oc2ccc(Cl)cc2Cl)c(Cl)c1	24*	23	57	26	103	0.13
CC(/C=N/Nc1nnc2c(n1)[nH]c1ccccc12)=C\c1ccco1	34*	89	97	85	114	-0.53
CC(=O)N1CCc2cc(S(=O)(=O)N3c4ccccc4CC3C)ccc21 (stereo not drawn)	20*	87	59	98	58	-0.73
COc1ccccc1NC(c1cccnc1)c1ccc2cccnc2c1O (stereo not drawn)	/	49	/	49	/	/
N#C/C(C(N)=O)=c1/ccc2c(c1)N1C3=C(CCCC3)CC3CCCCC31N=2 (stereo not drawn)	1.9*	10	44	9	88	/
COc1cccc(/C=N/n2c(SC)nnc2-c2ccccc2)c1O	23*	39	51	31	89	-1.8
CC(=O)/C(CN1CCCCC1)=N\O	102	117	93	95	98	0.98
N#CCSc1nc2cc(C(=O)N3CCCC3)ccc2c(=O)n1Cc1ccccc1	/	93	/	78	/	-1.4
CCOc1ccccc1NC(=O)COC(=O)CNS(=O)(=O)c1ccc(C)cc1	/	83	/	99	/	/
O=C(/C=C/c1cccc(OCc2ccccc2)c1)c1cccnc1	/	2.7*	/	0.7*	/	/
CCOC(=O)/C=C/S(=O)(=O)c1ccc(NC(C)=O)cc1	-0.2*	81	68	76	14*	-0.56
Cc1ccc(-n2c(-c3c(-c4ccccc4)noc3C)n[nH]c2=S)cc1	86	99	109	100	106	1.2
CC(C)OCCCNC(=S)Nc1ccc(S(N)(=O)=O)cc1	/	80	/	93	/	/
COc1ccccc1NC(=O)COc1ccc(/C=N/NC(=O)CSCc2cc(C)cc(C)c2)cc1	/	90	/	92	/	/
CCOC(=O)c1c(CN2CCN(C)CC2)oc2ccc(OC)cc12	88	98	92	97	105	-0.57
CCCN(Cc1cc2cc(OC)ccc2[nH]c1=O)C(=O)c1ccncc1	25*	74	80	66	85	0.05
COC(=O)c1ccc(CSc2nnc(NC(=O)c3cc4c(s3)CCCC4)s2)cc1	7.6*	44	78	51	106	-1.1
COCCNC(=O)CCSc1nc(-c2ccc(OC)cc2)cc(C(F)(F)F)n1	68	94	93	82	106	1.2
COc1ccc(C(NC(=O)c2ccccc2F)NC(=O)c2ccccc2F)cc1	/	88	/	93	/	/
SMILES	H69AR growth 86K	bCat KO growth	HUVEC prolif 384	PTEN del growth	Fibroblast inh	Pyk2 oligo antag
O=S(=O)(/C(=C/c1ccc(C(F)(F)F)cc1)c1nc2ccccc2[nH]1)c1ccccc1	/	1.5*	/	1.6*	/	/
CCOc1ccccc1NC(=O)CN(c1ccc(OC)cc1)S(=O)(=O)c1c(C)noc1C	88	18	47	13	47*	0.32
CCOC(=O)C1=C(C)OC(N)=C(C#N)C1c1cc2c(cc1Br)OCO2 (stereo not drawn)	30*	85	89	87	92	-1.9
Cn1cc([N+](=O)[O-])c(C(=O)Nc2ccc(Br)cn2)n1	/	2.7*	/	1.4*	/	0.83
COC(=O)/C=c1/s/c(=C(/C#N)C(=O)N2CCOCC2)n(-c2ccccc2)c1=O	67	108	102	105	100	-0.88
NC(=O)c1c(NC(=O)CSc2nnc(Cc3ccccc3)n2Cc2ccco2)sc2c1CCC2	5.6*	78	79	73	85	-0.61
Cn1c(=O)[nH]c(=O)c2c1nc(CN1CCN(c3cccc(Cl)c3)CC1)n2CCc1ccccc1	2.8*	79	73	74	85	0.41
COC(=O)c1nc(NC2=NCCCCC2)n[nH]1	39*	114	94	107	/	0.27
COc1ccc(N(C)S(=O)(=O)c2cccc3cccnc23)c(OC)c1	17*	22	59	25	75	-0.43
CCCOc1ccc(C(=O)N2CCCc3ccccc32)cc1	83	95	93	92	94	-1.3
COc1ccccc1NC(=O)Cn1nnc(-c2ccccc2NC(=O)c2cccs2)n1	30*	29	49	55	87	-1.2
O=C(NCCc1ccccc1)C(c1cccs1)N(C(=O)CCl)c1ccc(Cl)cc1 (stereo not drawn)	/	1.1*	/	0.8*	/	/
Cn1c(=O)c2c(nc(Br)n2CC(=O)C23CC4CC(CC(C4)C2)C3)n(C)c1=O	32*	69	82	76	98	0.8
CCOc1cc(OCC)nc(S(C)(=O)=O)n1	/	88	/	96	/	/
CN(c1ccccc1)S(=O)(=O)c1cccc(C(=O)OCC(=O)NCc2ccc3c(c2)OCO3)c1	/	94	/	98	/	/
COc1ccc(C2c3ccc4ccccc4c3Oc3ncn(Cc4ccco4)c(=N)c32)cc1OC (stereo not drawn)	/	1.7*	/	0.9*	/	/
CC(=O)c1c(C)[nH]c(C(=O)N2CCN(c3ccc(F)cc3)CC2)c1C	108	64	94	68	101	-0.3
O=C(O)CCCCC1SCC2NC(=O)NC21 (stereo not drawn)	83	107	93	88	98	/
CC(C)(C)N1C(=O)Cc2c1nc(N)c1c(N)nc(N3CCCCC3CO)c(C#N)c21 (stereo not drawn)	20*	74	74	86	88	-2.7
C#CCn1c(S(=O)(=O)Cc2ccc(OC)cc2)nc(-c2ccccc2)c1-c1ccccc1	/	51	/	50	/	-3*
NS(=O)(=O)c1ccc(CCNc2nc(CN3CCOCC3)nc3sc4c(c23)CCC4)cc1	16*	/	85	/	97	1.1
COC(=O)c1cc(=O)n(Cc2ccc3c(c2)OCO3)c(=Nc2ccc(F)cc2)s1	7.9*	27	60	16	85	/
O=C1C(Cl)=C(N2CCCCC2)C(=O)C(Cl)=C1c1cnc(N2CCCCC2)s1	1.6*	1.1*	14*	1.5*	19*	-0.1
